Publication PMC7986169 (Clinical Pharmacology in Drug Development, 2021)
Where “and” joins values, the source holds several entries; their conditions need not be identical. Identical values can stand only once. Like-named read-outs stand apart in the source and are kept apart here.

Columns and labels:
[1] = cited from earlier work
[2] = tested on: JAK1; conditions: in vitro assays; cited from earlier work
[3] = Population pharmacokinetic analysis; type: in vivo, human
Summary of the method: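 Oral dosing at 0.5–15 mg twice daily in UC patients, excluding creatinine clearance <40 mL/min. Predose and postdose plasma samples were stored at about –20°C and assayed by a validated method (LOQ 0.100 ng/mL). One-compartment model with first-order absorption, with or without lag. Exponential IIV on CL/F and V/F; IOV on Ka. Separate proportional residual errors for >8 h and ≤8 h postdose. FOCE with interaction; nonparametric bootstrap, 1000 runs.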

[4] = cited from earlier work; remark: listed apart in the source
[5] = final model, table: estimate (RSE%), text: estimate (95%CI bootstrap)
[6] = fraction of the reference category (male)

For C[C@@H]1CCN(C(=O)CC#N)C[C@@H]1N(C)c1ncnc2[nH]ccc12 [tofacitinib], the “Share of clearance due to renal elimination” value [1] is given as 30%, the “Mean terminal-phase half-life (t½)” value ([1]; healthy volunteers) is given as “approximately 3.2 h” and the “Time of peak plasma concentration after oral administration” value ([1]; healthy volunteers) is given as “approximately 1 hour (h)”. The “Share of clearance via hepatic metabolism” value ([1]; primarily via cytochrome P450 3A4) was 70%, the “Inhibitory potency for JAK1” value [2] was “potent inhibitor” and the “CL/F, typical estimate” value ([3]; base model) was 25.0 L/h. The “IIV (%CV) for CL/F” value ([3]; base model) was 25.2%, the “IOV (%CV) for Ka” value ([3]; base model) was 192.4% and the Ka ([3]; base model) was 9.9 h⁻¹. For the same compound, the “V/F, typical estimate” value ([3]; base model) was 111 L, the “CL/F, bootstrap median” value ([3]; bootstrap of final model) was 26.3 L/h and the “IIV for CL/F, bootstrap” value ([3]; bootstrap of final model) was 22.2%. For the same compound, the “Ka, bootstrap median” value ([3]; bootstrap of final model) was 9.86 h⁻¹, the “Lag time, bootstrap median” value ([3]; bootstrap of final model) was 0.236 (NA) h and the “V/F, bootstrap median” value ([3]; bootstrap of final model) was 115.5 (NA) L. For the same compound, the “IOV for Ka, bootstrap” value ([3]; bootstrap of final model, IOV instead of IIV (footnote b)) was 191.9%, the “Dose proportionality of exposure” value ([3]; dose range 0.5-15 mg twice daily) was “dose‐proportional increase” and the “Lower CL/F, Asian compared with non-Asian patients” value ([3]; final model prediction) was 6.8%. The “Lower CL/F, baseline creatinine clearance 60 mL/min compared to 108.7 mL/min” value ([3]; final model prediction) was 19%, the “Lower CL/F, females compared with males” value ([3]; final model prediction) was 13.2% and the “Lower V/F, female compared with male patients” value ([3]; final model prediction) was 15.5%. For the same compound, the “Lower V/F, patient aged 80 years compared with 40 years” value ([3]; final model prediction) was 7.7%, the “Lower V/F, patient weighing 53 kg relative to 72.0 kg” value ([3]; final model prediction, 10th percentile of weight) was “approximately 16.4%” and the “Higher V/F, patient weighing 95 kg relative to 72.0 kg” value ([3]; final model prediction, 90th percentile of weight) was roughly 17.6%. The “CL/F (apparent oral clearance), typical estimate” value ([3]; final model, reference individual: non-Asian male, 72.0 kg, 40.0 years, baseline creatinine clearance 108.7 mL/min, table: estimate (RSE%), text: estimate (95%CI bootstrap)) was 26.3 L/h and 26.3 (25.5–27.2) L/h and 26.3 (1.2) L/h, the “IIV (%CV) for CL/F” value ([3]; final model, table: IIV (RSE%)) was 22% and 22.2% and 22.2 (7.7) % and the “IOV (%CV) for Ka” value ([3]; final model, table: IOV (RSE%)) was 191.8% and 191.8 (7.0) %. For the same compound, the “Ka (first-order absorption rate constant), typical estimate” value [3, 5] was 9.9 (7.1) h^−1, the Lag time [3, 5] was 0.236 (0.52) h and the “Covariate parameter estimate: Female on CL/F” value [3, 6] was 0.868. The “Covariate parameter estimate: Female on V/F” value [3, 6] was 0.845, the “Covariate parameter estimate: Asian on CL/F” value ([3]; fraction of the reference category (non-Asian)) was 0.932 and the Vd/F ([3]; human, plasma, oral) was 116 L. The half-life ([3]; human, plasma, oral, Derived elimination half-life (t½), final model, patients with UC) was 3.05 h, the half-life ([3]; human, plasma, oral, Derived elimination t½, base model) was roughly 3.05 h and the “Covariate parameter estimate: Age on V/F” value ([3]; power function exponent, normalized to 40.0 years) was “–0.116”. The “Covariate parameter estimate: Body weight on V/F” value ([3]; power function exponent, normalized to 72.0 kg) was 0.585, the “Covariate parameter estimate: BCCL on CL/F” value ([3]; power function exponent, normalized to 108.7 mL/min) was 0.354 and the “AUC higher than in healthy individuals” value ([4]; mild renal impairment) was 37%. The “AUC higher than in healthy individuals” value ([4]; moderate renal impairment) was 43% and the “AUC higher than in healthy individuals” value ([4]; severe renal impairment) was 123%.
